Here are results for one molecule from ChEMBL document CHEMBL1123146, “Design, synthesis, and evaluation of omega-iodovinyl- and omega-iodoalkyl-substituted methyl-branched long-chain fatty acids” (J Med Chem, 1985).

Data set [1] has as its system Rattus norvegicus. As to the kind of experiment: Concentration was measured in lungs tissue of unfasted Fischer 344 rats administered intravenously after 4 hr (radiolabeled with [123I]-. The format is ADME, organism-based, Lung. Particulars: in vivo, iv.
Data set [2] deals with Rattus norvegicus. Put plainly: Concentration was measured in liver tissue of unfasted Fischer 344 rats administered intravenously after 5 minute (radiolabeled with [123I]-. The format is ADME, organism-based. Conditions: in vivo, iv, 5 min.
Data set [3] deals with Rattus norvegicus. Put plainly: Concentration was measured in blood tissue of unfasted Fischer 344 rats administered intravenously after 4 hr (radiolabeled with [125I]-. In kind it is ADME, organism-based. Conditions: in vivo, iv.
The subject of data set [4] is Rattus norvegicus. As to the kind of experiment: Concentration was measured in heart tissue of unfasted Fischer 344 rats administered intravenously after 60 minute (radiolabeled with [125I]-. In kind it is ADME, organism-based. Conditions: in vivo, iv, 1 h. A digest of the protocol:
(§1)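 Female Fischer 344 rats, 10-12 weeks old, 170-200 g, with food and water ad libitum. The 125I-fatty acid was taken up in ethanol, added dropwise to stirred 6% BSA at ~40 °C (final ethanol 10%), filtered, and given as 0.5 mL via lateral tail vein under ether anesthesia. Rats were killed by cervical fracture; blood was taken by cardiac puncture. Organs were rinsed, blotted, weighed and gamma-counted against injectate standards to give %ID/g. Five rats per time point.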

Data set [5] concerns Rattus norvegicus. As to the kind of experiment: Concentration was measured in tissue of unfasted Fischer 344 rats administered intravenously after 60 minute (radiolabeled with [123I]-. The format is ADME, organism-based. Particulars: in vivo, iv, 1 h.
For data set [6], the system named is Rattus norvegicus. As to the kind of experiment: Concentration was measured in tissue of unfasted Fischer 344 rats administered intravenously after 60 minute (radiolabeled with [125I]-. The format is ADME, organism-based. Conditions: in vivo, iv, 1 h. In outline: (§2)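 Female Fischer 344 rats, 10–12 weeks old (170–200 g), with food and water ad libitum, five per time point. The radioiodinated fatty acid was dissolved in ethanol, added to 6% BSA at ~40 °C (final 10% ethanol), filtered, and injected into a lateral tail vein (0.5 mL) under ether anesthesia. Blood was taken by cardiac puncture; organs were rinsed, blotted, weighed and gamma-counted against injectate standards. Output is % injected dose/g.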

Data set [7] deals with Rattus norvegicus. As to the kind of experiment: Concentration was measured in thyroid tissue of unfasted Fischer 344 rats administered intravenously after 5 minute (radiolabeled with [125I]-. In kind it is ADME, organism-based, Thyroid gland. Particulars: in vivo, iv, 5 min. In outline: as §2
The subject of data set [8] is Rattus norvegicus. As to the kind of experiment: Concentration was measured in mean heart/blood tissue of fasted Fischer 344 rats administered intravenously after 60 minute (radiolabeled with [125I]-. Particulars: in vivo, iv, 1 h.
Data set [9] relates to Rattus norvegicus. As to the kind of experiment: Concentration was measured in liver tissue f unfasted Fischer 344 rats administered intravenously after 30 minute (radiolabeled with [123I]-. The format is ADME, organism-based. Particulars: in vivo, iv, 0.5 h.
Data set [10] relates to Rattus norvegicus. Put plainly: Concentration was measured in heart tissue of unfasted Fischer 344 rats administered intravenously after 60 minute (radiolabeled with [123I]-. In kind it is ADME, organism-based. Conditions: in vivo, iv, 1 h.
The test system of data set [11] is Rattus norvegicus. As to the kind of experiment: Concentration was measured in mean heart/blood tissue of fasted Fischer 344 rats administered intravenously after 60 minute (radiolabeled with [123I]-. Particulars: in vivo, iv, 1 h.
Data set [12] has as its system Rattus norvegicus. Put plainly: Concentration was measured in thyroid tissue of unfasted Fischer 344 rats administered intravenously after 5 minute (radiolabeled with [123I]-. The format is ADME, organism-based, Thyroid gland. Particulars: in vivo, iv, 5 min.
The test system of data set [13] is Rattus norvegicus. Put plainly: Concentration was measured in kidney tissue of unfasted Fischer 344 rats administered intravenously after 4 hr (radiolabeled with [125I]-. Particulars: in vivo, iv. The format is ADME, organism-based.
The test system of data set [14] is Rattus norvegicus. As to the kind of experiment: Concentration was measured in kidney tissue of unfasted Fischer 344 rats administered intravenously after 30 minute (radiolabeled with [125I]-. Conditions: in vivo, iv, 0.5 h. The format is ADME, organism-based. In outline:
as §1

Data set [15] concerns Rattus norvegicus. Put plainly: Concentration was measured in kidney tissue of unfasted Fischer 344 rats administered intravenously after 5 minute (radiolabeled with [125I]-. In kind it is ADME, organism-based. Conditions: in vivo, iv, 5 min. A digest of the protocol: as §1
Data set [16] concerns Rattus norvegicus. As to the kind of experiment: Concentration was measured in liver tissue of fasted Fischer 344 rats administered intravenously after 4 hr (radiolabeled with [125I]-. Particulars: in vivo, iv.
Data set [17] deals with Rattus norvegicus. Put plainly: Concentration was measured in mean heart/blood tissue of unfasted Fischer 344 rats administered intravenously after 4 hr (radiolabeled with [125I]-. In kind it is ADME, organism-based. Conditions: other tissue, iv.

The structures appear in SMILES notation.

On to `CC(CCCCCCCCCCCCCC/C=C/I)CC(=O)O.O=C(O)CCCCCCCCCCCCCCCC/C=C/I` (configuration not stated), for which the Distribution with Rattus norvegicus [1] is on record as 1.23%; with Rattus norvegicus [2], 4.87%; with Rattus norvegicus [3], 0.53%; in the data set with Rattus norvegicus [4] it was 2.56%; with Rattus norvegicus [5] it was 102%; in the data set on Rattus norvegicus [6], 2.94%. Further, the Distribution stood at 16.7% in the data set with Rattus norvegicus [7]; 4.1% with Rattus norvegicus [8]; 3.49% in the data set on Rattus norvegicus [9]; 0.78% in the data set with Rattus norvegicus [10]; 1.2% in the data set with Rattus norvegicus [11]; 22.5% in the data set on Rattus norvegicus [12]. Also, the Distribution is reported as 0.66% with Rattus norvegicus [13]; 0.91% in the data set on Rattus norvegicus [14]; 1.06% in the data set with Rattus norvegicus [15]; 1.11% with Rattus norvegicus [16]; 2.6% in the data set with Rattus norvegicus [17].
